Assay outcomes from PubChem.
APOBEC3G inh – APOBEC3G DNA deaminase inhibitors, primary screen, biochemical, fluorescence, single-stranded DNA substrate, uHTS. 330,000 tested, 0.28% active. recombinant A3G, ssDNA deamination FAM/TAMRA fluorescence. DNA dC->dU-editing enzyme APOBEC-3G (Homo sapiens), Q9HC16. inhibition, % at 20 µM;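 active means inhibition of at least 40% at 20 µM, with no more than 30% in the related APOBEC3A deaminase screen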;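 further: plate controls were DMSO wells with A3G for no effect and wells lacking A3G enzyme for full effect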
A3A deaminase – APOBEC3A ssDNA deaminase inhibitors, primary screen, selectivity assay for APOBEC3G inhibitor project, biochemical, FAM/TAMRA oligo cleavage fluorescence; DNA dC->dU-editing enzyme APOBEC-3A (Homo sapiens), P31941; recombinant A3A, FAM/TAMRA ssDNA deamination fluorescence; inhibition, % at 20 µM; 330,000 tested, 0.41% active; AID 493011, 2011;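 active means at least 40% inhibition at 20 µM here, with at most 30% in a related deaminase screen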;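 further: plate controls were A3A with DMSO for no effect and wells lacking A3A enzyme for full effect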
Target sequence (P31941 whole entry, looked up): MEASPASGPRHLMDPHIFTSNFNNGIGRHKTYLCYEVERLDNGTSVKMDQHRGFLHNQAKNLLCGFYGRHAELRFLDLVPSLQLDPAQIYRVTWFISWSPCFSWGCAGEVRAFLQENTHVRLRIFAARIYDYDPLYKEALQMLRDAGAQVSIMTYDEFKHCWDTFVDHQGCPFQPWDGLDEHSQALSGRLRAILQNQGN
UCH37 inh – inhibitors of human UCH37 deubiquitinase, primary screen, biochemical, Ub-AMC cleavage, fluorescence. purified proteasome/UCH37. inhibition, % (test concentration not listed). 330,000 tested, 0.33% active. AID 588478, 2011;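 active means mean inhibition over replicate wells above about 20%, limit read from the data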;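 further: 0% = compound-free wells with enzyme and 100% = wells lacking proteasome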
Target sequence (Q9Y5K5 whole entry, looked up): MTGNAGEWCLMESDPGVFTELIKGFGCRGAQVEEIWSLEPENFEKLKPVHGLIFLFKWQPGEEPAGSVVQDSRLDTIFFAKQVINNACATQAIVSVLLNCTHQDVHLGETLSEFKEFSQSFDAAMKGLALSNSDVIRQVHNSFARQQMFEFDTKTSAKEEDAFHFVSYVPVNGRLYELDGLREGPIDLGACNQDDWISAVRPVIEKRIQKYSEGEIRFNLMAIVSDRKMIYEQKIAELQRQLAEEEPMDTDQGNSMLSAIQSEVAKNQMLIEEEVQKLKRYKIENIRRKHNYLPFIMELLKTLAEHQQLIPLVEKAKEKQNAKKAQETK
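Material: human UCH37 enzyme supplied as purified proteasome complex. Measure: % inhibition of Ub-AMC cleavage fluorescence. Medium: pH 7.4 Tris-HCl (50 mM) with ovalbumin, ATP-MgCl2, DTT. Times: 30 min preincubation with enzyme, 25 min cleavage at room temperature. Detection: AMC fluorescence intensity at 355/460 nm.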
JMJD2C inh – inhibitors of GASC-1 histone demethylase, primary screen, biochemical, fluorescence, DELFIA europium; Lysine-specific demethylase 4C (Homo sapiens), Q9H3R0; GST-JMJD2C(1-420) H3K9me3 demethylation; inhibition, % at 2.35 µM; 330,000 tested, 0.069% active; AID 2099, 2009;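 active means more than half of a compound's replicate wells show inhibition beyond 50%, single wells judged on their own value; inconclusive means some, but no more than half, of replicates pass 50% inhibition; inactive means no replicate passes 50% inhibition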;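 further: signal counts dimethyl H3K9 product captured on neutravidin plate; 0% = median of DMSO wells and 100% = 0.3 times that DMSO median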
* marks the source's active call; other numbers are inactive results; ? = inconclusive; · = no result given. Hits are enriched below; roughly 0.97% of the tested compounds scored in any of these assays.

SMILES	APOBEC3G inh	A3A deaminase	UCH37 inh	JMJD2C inh
O=[N+]([O-])c1cc(C=NO)ccc1N1CCCC1	·	·	7.6	·
CCOC(=O)NN=Cc1ccc(OCCSc2ccc(Cl)cc2)c(OCC)c1	·	·	-0.7	·
CCOC(=O)/C(N=Nc1ccc(C(=O)O)cc1[N+](=O)[O-])=C(\C)O	-4.8	2.2	23.3*	-1.3
CN(C)CCN(C(=O)/C=C/c1cccs1)c1nc2ccc(F)cc2s1	-6.9	2.8	-4.9	50.3*
CC(=O)c1ccc(N2CCN(C(=O)Nc3ccc(Cl)cc3)CC2)cc1	-5.4	-3.3	-1.9	-10.2
C=C(C)COc1ccc(-c2n[nH]c(C)c2Oc2ccccc2OC)c(O)c1	-5.9	-2.0	34.7*	-14.5
COc1ccccc1C(=O)NCC(=O)NN=Cc1ccncc1	·	·	30.1*	·
CC(=NNC(=O)CN(c1ccccc1)S(C)(=O)=O)c1ccccc1O	·	·	-0.3	·
Clc1nssc1=Nc1ccccc1	·	·	1.9	·
Cc1cccc(NN=C(C(N)=O)C2=NC(C)(C)Cc3ccccc32)c1	·	·	6.1	·
CCCCCCCC#Cc1ccccc1/C=N/S(=O)c1ccc(C)cc1 (stereo not given)	60.9*	-5.5	·	16.3
CN(C)S(=O)(=O)N1CCC(Oc2cccc(C(=O)NCCC3=CCCCC3)c2)CC1	0.3	-3.2	22.2*	-13.8
Clc1ccc(N=c2ssnc2Cl)cc1	76.3*	-1.5	1.7	?
CCOC(=O)NN=Cc1c(F)c(F)c(F)c(F)c1F	·	·	4.0	·
CCOC(=O)c1ccc(N=C2SC(C(=O)NC)CC(=O)N2Cc2ccc(F)cc2)cc1 (stereo not given)	1.1	-2.9	4.4	-5.9
CC(=NNC(=O)CNc1ccc(C)cc1)c1ccc(Cl)cc1	·	·	1.1	·
CCC(Sc1nc(N)cc(=O)[nH]1)C(=O)NC(C(=O)OC)c1ccccc1 (stereo not given)	-4.6	-7.6	32.3*	-6.2
CC1C(=O)N(Cc2ccc(F)cc2)c2ccccc2N1C(=O)c1c(F)cccc1F (stereo not given)	-6.8	-2.5	4.9	-31.7
O=C(NN=Cc1ccncc1)c1ccncc1	·	·	2.8	·
COc1cc(C(=O)N2CCN(C(=O)COc3ccc4ccccc4c3)CC2)cc(OC)c1OC	-5.0	-13.8	27.7*	-12.0
COCc1cc(/C=N\NC(=O)Cc2ccc(Cl)cc2)ccc1OC	-2.8	-0.8	·	6.9
CC1C(=O)N(Cc2ccc([N+](=O)[O-])cc2)c2ccccc2N1C(=O)C1CC1 (stereo not given)	-7.5	-1.6	4.3	60.3*
Nc1c(Cl)ncnc1NCc1cccnc1	-5.0	-1.8	1.8	54.6*
Cc1cc(C)cc(N2C(=O)CC(Sc3ncn[nH]3)C2=O)c1 (stereo not given)	41.0*	-2.5	2.7	-81.4
CCOc1ccc(C(Nc2ccc(C)cc2)P2(=O)OCCC(C)O2)cc1 (stereo not given)	-6.2	-16.4	29.8*	4.3
SMILES	APOBEC3G inh	A3A deaminase	UCH37 inh	JMJD2C inh
O=S(=O)(N=S1CC=CCN1S(=O)(=O)c1ccccc1)c1ccccc1 (stereo not given)	·	·	18.6	·
Cc1ccc2c(c1)c1c3n2CCCNC3CCC1 (stereo not given)	-0.1	0.8	1.0	86.3*
CCOC(=O)c1ccc(NC(=NS(=O)(=O)c2ccccc2)c2ccccc2)cc1	·	·	1.9	·
COc1ccc2c(C=NNS(=O)(=O)c3ccc(C)cc3)c[nH]c2c1	·	·	0.3	·
N#CC1=C(N)SC(N)=C(C#N)C1CCc1ccccc1	-3.7	-0.6	0.1	2.5
OC(CNCc1ccccc1)(c1ccccc1)c1ccccc1	-5.7	-1.5	1.8	22.2
Cc1cc(C)nc(NCc2ccc(Cl)cc2)n1	-0.8	3.9	2.3	68.1*
Cc1ccc(-c2n[nH]c(=S)n2N=Cc2cc3c(cc2[N+](=O)[O-])OCO3)cc1	·	·	1.7	·
CC[C@]12c3[nH]c4ccccc4c3CCN1C(=O)C(CC(=O)NCCCOC)C[C@@H]2C(=O)N1CCN(C(=O)C2CC2)CC1 (stereo not given in full)	4.2	0.3	3.8	52.7*
CCOc1cc(C=NNC(=O)C2CCCC2)ccc1OC(C)C	·	·	2.3	·
COc1ccc(CC(=NOC(C)=O)c2ccc(OC)cc2)cc1	·	·	4.7	·
CCc1ccc(CCC(=O)Nc2sc3c(c2C#N)CCCC3)o1	-7.2	-2.3	-0.7	51.2*
C=CC[C@@H](CC(=O)NCCO)C(=O)N[C@@H](COC(=O)[C@@H](CC=C)CC(=O)OC(C)(C)C)Cc1c[nH]c2ccccc12	-10.5	-3.0	22.9*	-0.7
N#Cc1c(NC(=O)C2CCCO2)sc2c1CCCCCC2 (stereo not given)	-4.3	-1.2	1.9	4.1
COc1ccc(C=NNC(=O)Cc2ccc(Cl)cc2)cc1OC	·	·	34.8*	·
CC[n+]1c(/C=C2\Sc3ccccc3N2C)ccc2cccc(C)c21	·	·	23.5*	14.0
N#CC1=C(N)SC(N)=C(C#N)C1Cc1ccccc1	47.5*	-5.1	-1.5	-1.9
CN(c1ccccc1)S(=O)(=O)c1ccc(C(=O)NNC(=O)c2ccccc2)cc1	-5.2	-2.3	2.8	·
O=C(NN=Cc1ccncc1)c1ccccc1	·	·	31.0*	·
O=C(Nc1ccc(Cl)cc1)N1CCN(c2ccccc2)CC1	2.3	2.8	5.5	51.9*
OC(Cc1ccncc1)(c1ccccc1)c1ccccc1	1.0	1.0	24.7*	-1.3
CCC(=O)Nc1sc2c(c1C#N)CCC2	-4.2	0.8	0.2	-7.5
O=C(NN=Cc1ccsc1)c1cc(-c2ccncc2)nc2ccccc12	·	·	1.9	·
CCOc1cc(C=Nn2c(C)nnc2C)ccc1O	·	·	3.1	·
CC(=NNS(C)(=O)=O)c1ccc2ccccc2c1	·	·	1.8	·
SMILES	APOBEC3G inh	A3A deaminase	UCH37 inh	JMJD2C inh
CC[C@]12c3[nH]c4ccccc4c3CCN1C(=O)C(CC(=O)NCCCN(C)C)C[C@@H]2C(=O)N1CCN(C(=O)C2CC2)CC1 (stereo not given in full)	-3.5	-0.1	4.4	7.7
C=CCn1c(COc2ccc(Cl)cc2)nnc1SCC(=O)NN=Cc1ccccc1	·	·	0.0	·
CN(c1ccc(C(=O)O)cc1)S(=O)(=O)c1ccccc1	2.1	1.5	-1.8	64.8*
c1cncc(CNc2ncnc3sccc23)c1	-7.5	-2.5	-0.7	-6.6
COC(=O)C(NC(=O)CSc1nc(N)cc(=O)[nH]1)c1ccccc1 (stereo not given)	-1.1	-0.7	1.1	-9.2
OCCN1CCN(C(=S)c2ccc(Cl)cc2)CC1	18.8	-7.7	0.4	7.7
CC(C)CCNC(=O)CON=Cc1ccccc1OC(F)F	·	·	3.1	·
S=c1[nH]nc(-c2ccco2)n1-c1ccccc1Cl	41.8*	-1.2	2.4	-17.1
CN1/C(=C/c2cccc[n+]2CCO)Sc2ccccc21	40.6	93.4	2.5	-15.4
Fc1ccc(N=c2ssnc2Cl)c(F)c1	73.5*	-0.5	1.8	-3.9
